Bioassay records: PubChem, several laboratories
Cl transport mod – modulates chloride dependent transport by human KCC2; 190,000 tested, 2.2% active; KCC2 cells, thallium flux FluoZin-2 fluorescence; B-score of Tl+ flux slope (higher = more flux/activation; lower = inhibition) at 10 µM;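 active means thallium flux slope and its plate-corrected score both differing from the plate sample mean at a set confidence after two filtering rounds, in either direction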;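 further: slope of fluorescence scaled to starting intensity during 10 to 20 s after thallium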
KCNQ1 act – human KCNQ1 channel potentiation or activation; CHO-K1 KCNQ1, thallium flux FluxOR fluorescence; stronger effect = higher value; 310,000 tested, 0.35% active; AID 2648; P51787; B-score at 10 µM;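 active means fluorescence ratio B-score, a plate-corrected score, at least three library SD, with initial intensity B-score within 5 SD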
Target sequence (P51787 whole entry, looked up): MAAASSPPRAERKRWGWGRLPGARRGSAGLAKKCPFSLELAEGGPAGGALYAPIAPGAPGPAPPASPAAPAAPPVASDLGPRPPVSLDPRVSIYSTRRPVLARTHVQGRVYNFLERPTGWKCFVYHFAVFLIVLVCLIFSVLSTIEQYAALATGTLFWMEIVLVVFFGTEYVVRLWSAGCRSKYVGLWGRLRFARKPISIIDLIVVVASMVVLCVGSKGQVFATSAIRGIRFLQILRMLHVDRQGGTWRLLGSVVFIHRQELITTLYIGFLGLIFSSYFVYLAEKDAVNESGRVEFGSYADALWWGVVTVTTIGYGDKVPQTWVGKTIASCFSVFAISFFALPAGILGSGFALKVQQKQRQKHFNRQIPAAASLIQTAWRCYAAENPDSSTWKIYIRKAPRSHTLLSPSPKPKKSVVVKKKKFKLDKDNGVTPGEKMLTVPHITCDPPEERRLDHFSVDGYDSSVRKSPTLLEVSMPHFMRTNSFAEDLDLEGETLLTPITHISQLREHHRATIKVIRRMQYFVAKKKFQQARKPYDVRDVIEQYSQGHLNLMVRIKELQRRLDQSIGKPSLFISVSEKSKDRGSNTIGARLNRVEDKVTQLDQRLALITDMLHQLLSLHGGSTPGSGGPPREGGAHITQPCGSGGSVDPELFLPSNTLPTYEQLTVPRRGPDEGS
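Medium – assay buffer, equal DMSO in all wells · Material – CHO-K1 cell line with stable KCNQ1 potassium channel expression · Signal – kinetic FluxOR thallium fluorescence, 10-s 1-Hz baseline, 110-s post-stimulus read · Compound – single concentration per compound, DMSO matched to controls · Schedule – 37 °C overnight plating, 90-min dark dye load, 20-min compound pretreatment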
hERG protect – hERG (human) protection from proarrhythmic block; 310,000 tested, 0.51% active; CHO-hERG, FluxOR thallium flux, dofetilide IC70 present; activation (rescue from dofetilide block), less the hit threshold, % at 10 µM; AID 1511;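 active means activation above the mean of controls blocked by dofetilide plus 5 SD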;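 further: thallium influx through hERG after potassium depolarization seen as dye fluorescence rise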
KCNQ1 block – inhibitors of human KCNQ1 potassium channel. P51787. CHO-K1 KCNQ1, FluxOR thallium flux fluorescence; stronger effect = higher value. B-score at 10 µM. 310,000 tested, 1.3% active. AID 2642;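 active means compounds whose thallium flux B-score, printed positive for inhibition, exceeds three library SD while starting fluorescence stays within three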;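 further: channel opened by potassium depolarization with thallium stimulus after 20 min compound exposure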
KCNK9 inh – blocks the human KCNK9 two-pore domain potassium channel. Q9NPC2. HEK293 KCNK9, FluxOR thallium flux fluorescence; stronger effect = lower value. B-score at 10 µM. 310,000 tested, 1.2% active. AID 488922;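 active means ratio B-score over 3 SD below the library mean, with starting fluorescence within 5 SD of its mean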;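 further: negative B-score means less thallium flux so channel inhibition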
KCNK3 block – human KCNK3 channel inhibition, primary screen; CHO-KCNK3 thallium flux, FluxOR fluorescence; stronger effect = lower value; B-score at 10 µM; 340,000 tested, 0.84% active; AID 602410;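 active means B-score under library mean minus 4 SD, starting fluorescence ratio at most library mean plus 5 SD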;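 further: more negative B-score means stronger inhibition of thallium flux through KCNK3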
KCNK3 inh conf – confirmation of human KCNK3 two-pore domain potassium channel inhibitors | shares compounds with KCNK3 block | CHO-KCNK3 thallium flux, FluxOR fluorescence; 0% buffer, 100% carvedilol maximal block | ratio percent of control, % at 10 µM | 2,400 tested, 99% active | AID 651638;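 active means ratio percent of control, averaged over triplicates, above buffer control mean plus 5 SD, cut at about 64% in these data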;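 further: ratio is the fluorescence rise from min to max over baseline after thallium stimulus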
KCNK3 uninduced – KCNK3 inhibitor counter-screen hit in non-induced cells; shares compounds with KCNK3 block; non-induced KCNK3 parental cells, FluxOR thallium flux; stronger effect = lower value; AID 651747; thallium flux ratio (lower = more inhibition) at 10 µM; 2,400 tested, 40% active;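 active means thallium flux ratio, averaged over three wells, more than 5 SD below the buffer control mean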;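 further: host cells are CHO cells without KCNK3 induction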
Of the large screens only hits and unclear results are named; the others gave an inactive call (follow-up assays come after a bar, where shown). The list is not random: actives were taken first. Their share in the collection is about 4.1%.

C/C(=N\Nc1cc(C(F)(F)F)ccc1Cl)c1ccncc1	KCNK3 block -9.7 (no result: Cl transport mod) | KCNK3 inh conf 110 | KCNK3 uninduced inactive
CCc1c(C)nc2cc(-c3ccc(OC)c(OC)c3)nn2c1N1CCC(C)CC1	KCNK3 block -8.94 | KCNK3 inh conf 103.7 | KCNK3 uninduced inactive
CC1CC(C)(C)NC2(CCCC2)N1 (stereo not drawn)	none (no result: Cl transport mod, KCNQ1 act, hERG protect, KCNQ1 block, KCNK9 inh)
CCc1c(C)nc2cc(-c3ccc(OC)c(OC)c3)nn2c1N1CCCC1	KCNK3 block -9.63 (no result: Cl transport mod) | KCNK3 inh conf 109.0 | KCNK3 uninduced inactive
O=C(Nc1ccccc1Cl)NC1(C(=O)NCc2cccnc2)CCCCC1	none (no result: Cl transport mod)
CCOc1ccc(/C=C2\SC(=S)N(CC(=O)N(CCO)C(C)(C)C)C2=O)cc1	none
Cc1ccc(-c2csc3ncnc(N4CCN(Cc5ccccc5)CC4)c23)cc1	KCNK3 block -10.7 (no result: Cl transport mod) | KCNK3 inh conf 118.7 | KCNK3 uninduced inactive
CS(=O)(=O)c1ccc(NC(=O)CCN2C(=O)C3CCCCC3C2=O)cc1 (stereo not drawn)	none (no result: Cl transport mod)
Cc1cccc(C)c1OCC(=O)Nc1ccccc1N1CCCCC1	KCNK9 inh -7.6, KCNK3 block -9.3 (no result: Cl transport mod) | KCNK3 inh conf 114 | KCNK3 uninduced inactive
O=C(Nc1ccccn1)C12CC3CC(CC(C3)C1)C2	none
COCCN(Cc1cc2cc3c(cc2nc1Cl)OCO3)C(=O)Nc1ccccc1OC	none (no result: Cl transport mod)
O=C(C1CCC1)N1CCc2cc(S(=O)(=O)N3CCCCC3)ccc21	none
CCn1cc(C(=O)Nn2cnnc2)c(=O)c2ccc(C)nc21	none (no result: Cl transport mod)
CC(C)(Oc1ccc(Cl)cc1)C(=O)Nc1c2c(nn1C(C)(C)C)CS(=O)(=O)C2	none (no result: Cl transport mod)
COc1cc(C(=O)Nc2ccc3c(c2)ncn3C(C)(C)C)cc(OC)c1OC	KCNK3 block -9.3 (no result: Cl transport mod) | KCNK3 inh conf 75 | KCNK3 uninduced inactive
CCOc1cccc(OCCOc2ccccc2[N+](=O)[O-])c1	KCNK9 inh -7.2, KCNK3 block -8.7 | KCNK3 inh conf 110 | KCNK3 uninduced inactive
CCO/C=C1\N=C(c2ccc(F)cc2)OC1=O	none
Cc1ccc(CN2CCN(/N=C/c3ccc(Cl)c([N+](=O)[O-])c3)CC2)cc1	KCNK3 block -8.73 | KCNK3 inh conf 121.0 | KCNK3 uninduced inactive
O=C(Nc1ccccc1N1CCOCC1)c1cccc(Oc2ccccc2)c1	KCNK3 block -9.6 (no result: Cl transport mod) | KCNK3 inh conf 96 | KCNK3 uninduced inactive
O=C(COC(=O)C1=COCCO1)Nc1ccc(F)c(F)c1	none (no result: Cl transport mod)
COCCn1c(SCc2ccc(C(=O)OC)o2)nc2cc(Cl)ccc2c1=O	KCNK9 inh -7.39, KCNK3 block -9.76 | KCNK3 inh conf 125.7 | KCNK3 uninduced inactive
Cc1noc(C)c1COC(=O)C1CCN(S(=O)(=O)c2c(Cl)cccc2Cl)CC1	KCNK3 block -9 (no result: Cl transport mod) | KCNK3 inh conf 114 | KCNK3 uninduced inactive
C/C(=N\OC(=O)NC1CCCCC1)c1sc(-c2ccccc2)nc1C	KCNK3 block -11 | KCNK3 inh conf 113 | KCNK3 uninduced 0.14
CCn1nc(C(=O)Nc2ccccc2C)c(Cl)c1Cl	none
CCc1ccc(NC(=O)N(CCCN2CCOCC2)C(C)c2cc3cccc(OC)c3o2)cc1 (stereo not drawn)	KCNK3 block -8.8 | KCNK3 inh conf 118 | KCNK3 uninduced inactive
CCN(c1cccc(C)c1)S(=O)(=O)c1ccc(-c2cc(C)no2)s1	KCNK3 block -8.8 (no result: Cl transport mod) | KCNK3 inh conf 103 | KCNK3 uninduced inactive
O=[N+]([O-])c1ccc(-c2ccc(/C=N/Nc3nc(N4CCCC4)nc(N4CCCC4)n3)o2)cc1	KCNQ1 block 7, KCNK3 block -9.8 | KCNK3 inh conf 141 | KCNK3 uninduced 0.11
O=c1cc(O)n(-c2ccccc2F)c(=S)[nH]1	none
CS(=O)(=O)N(CC(=O)N1CCc2ccccc2C1)c1cccc([N+](=O)[O-])c1	none (no result: Cl transport mod)
CCOc1ccc(NC(=O)COc2ccccc2C(=O)NCc2ccccc2)cc1	none (no result: Cl transport mod, KCNQ1 act, hERG protect, KCNQ1 block, KCNK9 inh)
Cc1ccc(Br)cc1S(=O)(=O)N1CCN(c2ccccc2)CC1	KCNK3 block -11 | KCNK3 inh conf 102 | KCNK3 uninduced 0.15
Cc1ccccc1N1CCN(C2CCCN(C(=O)c3snnc3C)C2)CC1 (stereo not drawn)	none (no result: Cl transport mod)
S=C(Nc1cccnc1)NC1CC2CCC1C2 (stereo not drawn)	none (no result: Cl transport mod)
CC(=O)N(C(C)=O)N1C(=O)/C(=C/c2ccc(Cl)cc2)SC1=S	none
O=[N+]([O-])c1ccc(C2CCCC/C2=N/OCc2ccccc2F)c([N+](=O)[O-])c1 (stereo not drawn)	KCNQ1 block 12, KCNK3 block -8.7 | KCNK3 inh conf 121 | KCNK3 uninduced inactive
CCOC(=O)c1sc2nc(C)nc(NCc3ccc(Cl)cc3)c2c1C	KCNK3 block -11 (no result: Cl transport mod) | KCNK3 inh conf 121 | KCNK3 uninduced 0.13
COC(=O)c1cn(CCC#N)nc1-c1ccc2ccccc2c1	none (no result: Cl transport mod)
CCOC(=O)c1sc2nc(C)nc(NCc3ccc(F)cc3)c2c1C	KCNK3 block -10 (no result: Cl transport mod) | KCNK3 inh conf 116 | KCNK3 uninduced 0.15
CC(C)(C)c1ccc(/C=C/C(=O)N2CCCCC2)cc1	KCNK3 block -8.9 | KCNK3 inh conf 108 | KCNK3 uninduced inactive
Cc1ccc(S(=O)(=O)N[C@@H](Cc2ccccc2)C(=O)N2CCC(C(=O)N[C@@H](CCC(N)=O)C(=O)O)CC2)cc1	none (no result: Cl transport mod)
CC(=C/c1ccccc1)/C=N/n1c(-c2ccco2)n[nH]c1=S	none (no result: Cl transport mod)
Cc1cccn2c(=O)c(/C=C(\C#N)C(N)=O)c(N3CCN(c4cccc(Cl)c4)CC3)nc12	KCNK9 inh -7.2, KCNK3 block -10 (no result: Cl transport mod) | KCNK3 inh conf 102 | KCNK3 uninduced inactive
Cc1cccc(C(=O)NN/C=C/C(=O)c2ccccc2)c1	KCNK3 block -9.1 (no result: Cl transport mod) | KCNK3 inh conf 100 | KCNK3 uninduced inactive
COc1cccc(/C=C2\SC(=O)N(CCC(=O)N3CCCCC3CCO)C2=O)c1 (stereo not drawn)	KCNK3 block -11 (no result: Cl transport mod) | KCNK3 inh conf 78 | KCNK3 uninduced inactive
